Rows were chosen to be rich in hits. Some 2.2% of all compounds tested hit in one or more screens of this group.
PPC-1+TRAIL kill: compounds killing PPC-1 cancer cells with TRAIL present, primary screen, TRAIL potentiator project, ATPLite luminescence, uHTS; PPC-1 cells + TRAIL, ATPLite viability luminescence; cell killing (% activity), % at 4 µM or 5 µM; actives 0.41% (n = 220,000);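 active = cell killing above 50% in the first pass at 4 µM, then a duplicate retest at 5 µM averaging 50% or more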;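 note: plate controls were cells with TRAIL plus DMSO for no effect and medium-only wells lacking cells for full effect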
FLuc stim CS: FLuc activators, initial screening, artefact control for FLuc-dependent activation tests, biochemical, ATPlite luminescence | Luciferin 4-monooxygenase (Photinus pyralis), P08659 | ATPlite luciferase biochemical, 10 min; 0 = ATP-free wells, 1 = DMSO control | activation factor at 10 µM | 200,000 tested, under 10 active | AID 1027, 2008;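 active = luciferase activation factor, scaled between plate controls, of at least 2 with compound at 10 µM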
Target sequence (P08659 whole entry, looked up): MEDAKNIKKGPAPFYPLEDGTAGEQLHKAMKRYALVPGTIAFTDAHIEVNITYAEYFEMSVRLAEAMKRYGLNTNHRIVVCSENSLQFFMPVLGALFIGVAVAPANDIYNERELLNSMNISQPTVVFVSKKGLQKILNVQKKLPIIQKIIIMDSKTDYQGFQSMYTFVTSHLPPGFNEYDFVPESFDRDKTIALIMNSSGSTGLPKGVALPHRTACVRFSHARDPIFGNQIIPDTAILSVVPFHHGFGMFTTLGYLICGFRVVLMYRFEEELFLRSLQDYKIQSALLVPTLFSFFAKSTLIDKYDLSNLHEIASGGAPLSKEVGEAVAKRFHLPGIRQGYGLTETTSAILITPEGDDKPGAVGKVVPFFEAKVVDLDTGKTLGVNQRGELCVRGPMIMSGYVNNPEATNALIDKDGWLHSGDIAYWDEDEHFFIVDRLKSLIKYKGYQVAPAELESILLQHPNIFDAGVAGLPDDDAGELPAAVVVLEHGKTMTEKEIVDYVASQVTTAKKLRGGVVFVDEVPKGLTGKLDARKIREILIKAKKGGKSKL
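Assay system: Luciferase/luciferin detection reagent, cell-free biochemical luciferase assay / Read-out: luciferase activation / Benchmarks: No-ATP low control, compound-free enzyme-plus-ATP high control / Medium: PBS buffer for ATP / Detection: luminescence measurement of luciferase light output / Schedule: 10 min at ambient temperature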
NF-kB expr up: activators of NF-kB expression in neurons, primary screen, cell-based, HTS. human neuronal cells, NF-kB reporter expression; active compounds read high. AID 1239, 2008. actives 1.6% (n = 190,000). fold change at 12.5 µM; in the data active = fold change above about 3.3
FLuc inh counter: firefly luciferase enzyme inhibitors, primary screen, artefact control for luciferase-based inhibitor screens, biochemical, luminescence, ATPLite; inhibition, % at 10 µM; 10 min; actives 1.5% (n = 200,000);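 active = inhibition above about 50% when tested at 10 µM, limit read from the data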
TRAIL sens C8: viability loss with TRAIL in NB7+C8 cells, primary screen, TRAIL sensitizer project, cell-based, ATPlite luminescence; actives 1% (n = 360,000); AID 624354, 2012; inhibition (viability loss, TRAIL sensitization), % at 10 µM;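 active = compounds causing at least 50% loss of cell viability in the single-dose screen, relative to plate controls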
APP 5'UTR act: activators of APP 5'UTR luciferase reporter, primary screen, SH-SY5Y cells; SH-SY5Y APP 5'UTR luciferase reporter, luminescence; zero percent = DMSO vehicle wells; actives 1% (n = 190,000); activation, % at 2 µM;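 active = activation above a set limit, based on mean plus 3 SD of controls, cut at about 140% in these data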
* marks the source's active call; other numbers are inactive results; nt = no result shown.

SMILES	PPC-1+TRAIL kill	FLuc stim CS	NF-kB expr up	FLuc inh counter	TRAIL sens C8	APP 5'UTR act
Brc1ccc(/C=C/C=N/Nc2nc3ccccc3s2)cc1	-2	1	1.3	-1	-13	8
C(=N\Nc1nc2ccccc2[nH]1)/c1ccc2c(c1)OCO2	22	0.5	4.1*	55*	4	149*
CC(=O)c1sc(NC(=O)c2cccc(C)c2)nc1C	18	0.5	5.5*	51*	25	124
CCN(CC)C(=O)c1cc(-c2ccc(Br)cc2)on1	4	0.8	3.3*	17	12	74
O=C1CC(c2ccc(Cl)cc2)Oc2ccc(Cl)cc21 (centres undefined)	nt	nt	nt	nt	14	nt
CCOc1ccc(S(=O)(=O)NC2=NCCCCC2)cc1	nt	nt	nt	nt	-1	nt
Cc1cc(C(=O)COC(=O)c2ccc(Br)o2)c(C)n1Cc1ccco1	2	0.5	1.1	50	nt	56
O=C(O)c1ccc(-c2nc3ccccc3s2)o1	4	nt	nt	nt	8	nt
Cc1ccc(N/C=C/C(=O)c2ccc(C)cc2)cc1	24	0.5	5.2*	51*	32	91
Clc1cccc(-c2nnc(-c3ccccc3)o2)c1	25	0.3	8.8*	73*	46	136*
COc1ccc(C(NC(=O)C2CCN(CCOc3ccc(Cl)cc3Cl)CC2)c2cccs2)cc1 (centres undefined)	nt	nt	nt	nt	4	nt
Cc1c(/C=C/C(=O)c2ccccc2O)cnn1C	2	0.7	3.9*	32	-16	91
CC1=C(/C=C/C(C)=C/C=C/C(C)=C/C(=O)Nc2ccc(O)cc2)C(C)(C)CCC1	nt	nt	nt	nt	80*	nt
COc1ccc(NC(=O)C2(C)CCCN(C(C)C)C2)cc1F (centres undefined)	nt	nt	nt	nt	7	nt
CCCCCCNC(=O)Nc1ccccc1	30	1	1.8	4	-10	14
CCCCNC(=O)c1nc(-c2cccnc2OC)oc1-c1ccc(Cl)cc1	nt	nt	nt	nt	-6	nt
Brc1ccc(NC2=Nc3ccccc3CC2)cc1	9	0.9	4.7*	10	4	99
CCc1nc2ccc(C(=O)NCCC(C)C)cn2c1N(CC)CCN(C)C	nt	nt	nt	nt	3	nt
CC(=C/c1ccccc1)/C=N/NC(=O)c1cnccn1	25	0.3	1.9	74*	45	65
COc1ccc(C(=O)/C=C/c2ccccc2)c(OC)c1	16	0.6	3.1	39	26	52
Cc1nc2nc(-c3ccccc3)cn2nc1C	29	0.5	4.7*	46	-9	98
CC(=O)Nc1ccc(-c2ccnc3c2CC(C(=O)Nc2cccnc2)O3)cc1 (centres undefined)	nt	nt	nt	nt	12	nt
COc1ccc(C(C(=O)NC2CCCCC2)N(C(=O)CCl)c2ccc(OC)cc2)cc1 (centres undefined)	35	1.1	0.19	-8	96*	-29
O=c1cc(C(Cl)(Cl)Cl)oc2c1ccc1ccccc12	17	1	1.3	-2	90*	-8
COc1ccc(C(=O)N2CCC(C)(C(=O)NS(=O)(=O)C3CC3)C2)c(OC)c1 (centres undefined)	nt	nt	nt	nt	-10	nt
SMILES	PPC-1+TRAIL kill	FLuc stim CS	NF-kB expr up	FLuc inh counter	TRAIL sens C8	APP 5'UTR act
CCN(CC)C(=O)CCc1nnc(Cc2cccc(C(F)(F)F)c2)o1	25	1	3.3*	-2	2	113
Brc1csc(/C=N/Nc2nc3ccccc3s2)c1	29	0.5	4.4*	54*	35	162*
Cc1cccc(NC(=O)C(=O)NCC2CCCN2S(=O)(=O)c2cccs2)c1 (centres undefined)	nt	nt	nt	nt	-6	nt
CN1CCN(c2ncnc3c2ncn3[C@H]2CN(Cc3ccc(C(=O)O)cc3)C[C@@H](CO)O2)CC1	nt	nt	nt	nt	-2	nt
C#Cc1ccccc1OCCCN1CCC(C(O)(c2ccccc2)c2ccccc2)CC1	nt	nt	nt	nt	93*	nt
Cc1nc(SCc2cccc(F)c2)c2oc3ccccc3c2n1	-21	nt	nt	nt	17	nt

High-throughput results as filed in PubChem.
